Laboratory results taken from ChEMBL document CHEMBL2331406, “In vitro activity of scorpiand-like azamacrocycle derivatives in promastigotes and intracellular amastigotes of Leishmania infantum and Leishmania braziliensis” (Eur J Med Chem, 2013).
Calls of active or inactive are those of the source. No cut-off for these calls is given here.

How the values were obtained:
[1] = Ratio of compound selectivity index to glucantime selectivity index for amastigote form of Leishmania infantum MCAN/ES/2001/UCM-10 infected in J774.2 cells over mouse J774.2 cells
Procedure, shortened: (§1)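 J774.2 macrophages in MEM + 2 mM glutamine + 20% inactivated FCS were infected with stationary-phase promastigotes (10:1) for 24 h at 37 °C, 5% CO2. After washing, compounds were added at […] for 72 h. Amastigote reduction was scored in methanol-fixed, Giemsa-stained preparations; IC50 by regression; triplicates. SI = J774.2 IC50 (72 h flow cytometry)/amastigote IC50; ratio is versus Glucantime SI.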

[2] = Ratio of compound selectivity index to glucantime selectivity index for promastigote form of Leishmania braziliensis MHOM/BR/1975/M2904 over mouse J774.2 cells
Leishmania braziliensis [3] = experiment: Antileishmanial activity against promastigote form of Leishmania braziliensis MHOM/BR/1975/M2904 assessed as electro-dense vesicles at IC25 concentration after 96 hrs by MET microscopic analysis; format: functional; conditions: MHOM/BR/75/M2904
Procedure, shortened: (§2)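 Promastigotes at 5 × 10^5 cells/mL in MTL medium with compound at IC25 for 96 h. Ultrastructure examined by transmission electron microscopy against untreated control parasites.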

Leishmania braziliensis [4] = experiment: Antileishmanial activity against promastigote form of Leishmania braziliensis MHOM/BR/1975/M2904 assessed as empty cytoplasmic at IC25 concentration after 96 hrs by MET microscopic analysis; format: functional; conditions: MHOM/BR/75/M2904; procedure, shortened: as §2
[5] = Selectivity index, ratio of IC50 for mouse J774.2 cells to IC50 for amastigote form of Leishmania braziliensis MHOM/BR/1975/M2904 infected in J774.2 cells; format: toxicity, cell-based; conditions: J774.2 cells, read-out: Ratio IC50; procedure, shortened: as §1
J774.2 = experiment: Cytotoxicity against mouse J774.2 cells after 72 hrs by PI-staining based flow cytometric analysis; format: cell-based; conditions: J774.2, 72 h
Procedure, shortened: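 J774.2 macrophages (ECACC 91051511, female BALB/c mouse tumour) treated 72 h with 100, 50, 25, 10 and 1 of compound. Propidium iodide then fluorescein diacetate each added for 10 min at 28 °C in the dark. Cells pelleted at 400g, washed in PBS and analysed by flow cytometry. Viability % vs control; IC50 by linear regression of Kc values.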

[6] = Inhibition of promastigote form Leishmania infantum MCAN/ES/2001/UCM-10 Fe-SOD by NBT reduction assay
Procedure, shortened: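 Promastigotes sonicated in STE buffer (pH 7.8). The 35–85% ammonium sulphate fraction was desalted into 20 mM potassium phosphate/1 mM EDTA, pH 7.8, and protein was measured by Bradford. Fe-SOD activity was read spectrophotometrically as inhibition of NBT reduction by superoxide (Beyer–Fridovich); one unit gives 50% inhibition of the rate. Compounds tested at […]; IC50 by linear regression; three determinations, Newman–Keuls test.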

Leishmania braziliensis [7] = experiment: Antileishmanial activity against promastigote form of Leishmania braziliensis MHOM/BR/1975/M2904 assessed as change in alanine metabolite production at IC25 concentration after 96 hrs by H1-NMR analysis; format: functional, MHOM/BR/75/M2904
Procedure, shortened: (§3)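 Promastigote cultures, initial 5 × 10^5 cells/mL, given the IC25 of compound; controls left untreated. Incubated 96 h at 28 °C, then centrifuged at 400g for 10 min. Excreted metabolites in the medium identified by 1H NMR spectra and compared with untreated control.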

Leishmania braziliensis [8] = experiment: Antileishmanial activity against promastigote form of Leishmania braziliensis MHOM/BR/1975/M2904 after 72 hrs by haemocytometric analysis; format: functional; conditions: MHOM/BR/75/M2904, 72 h
Procedure, shortened: (§4)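 Promastigotes grown at 28 °C in MTL medium with 10% inactivated FCS. Compounds in DMSO (0.1%), diluted in culture medium to 100, 50, 25, 10 and 1. Cells counted at 72 h in a Neubauer haemocytometric chamber. IC50 (50% inhibition) by linear regression of Kc values.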

Leishmania braziliensis [9] = experiment: Antileishmanial activity against axenic amastigote form of Leishmania braziliensis MHOM/BR/1975/M2904 after 72 hrs by haemocytometric analysis; format: functional, MHOM/BR/75/M2904; conditions: Leishmania braziliensis, MHOM/BR/75/M2904, 72 h
Procedure, shortened: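 Axenic amastigotes made by culturing promastigotes 3 days at 37 °C in M199 with 10% heat-inactivated FCS plus organic acids, amino acids, sucrose, bicarbonate, MES, haemin and gentamicin, pH 5.4. Compound effect counted in a Neubauer haemocytometer chamber. IC50 by linear regression of Kc values at 1, 10, 25, 50 and 100.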

Leishmania infantum [10] = experiment: Antileishmanial activity against promastigote form of Leishmania infantum MCAN/ES/2001/UCM-10 after 72 hrs by haemocytometric analysis; format: functional, organism-based; conditions: Leishmania infantum, MCAN/ES/2001/UCM-10, 72 h; procedure, shortened: as §4
Leishmania braziliensis [11] = experiment: Antileishmanial activity against promastigote form of Leishmania braziliensis MHOM/BR/1975/M2904 assessed as change in acetate metabolite production at IC25 concentration after 96 hrs by H1-NMR analysis; format: functional, MHOM/BR/75/M2904; procedure, shortened: as §3
Leishmania braziliensis [12] = experiment: Antileishmanial activity against amastigote form of Leishmania braziliensis MHOM/BR/1975/M2904 infected in J774.2 cells after 72 hrs by haemocytometric analysis; format: functional, cell-based, MHOM/BR/75/M2904; conditions: Leishmania braziliensis, MHOM/BR/75/M2904, J774.2, 72 h
Procedure, shortened: (§5)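 J774.2 macrophages grown in MEM with 2 mM glutamine and 20% inactivated FCS at 37 °C in 5% CO2. Infected with stationary-phase promastigotes at 10:1 for 24 h, then washed free of non-phagocytosed parasites. Compounds at 1, 10, 25, 50 and 100 for 72 h. Amastigotes counted on methanol-fixed, Giemsa-stained preparations and % reduction taken vs untreated. IC50 by linear regression of Kc values; three separate determinations.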

Leishmania infantum [13] = experiment: Antileishmanial activity against amastigote form of Leishmania infantum MCAN/ES/2001/UCM-10 infected in J774.2 cells after 72 hrs by haemocytometric analysis; format: functional, organism-based; conditions: Leishmania infantum, MCAN/ES/2001/UCM-10, J774.2, 72 h; procedure, shortened: as §5
Leishmania infantum [14] = experiment: Antileishmanial activity against promastigote form of Leishmania infantum MCAN/ES/2001/UCM-10 assessed as increase in glycosomes at IC25 concentration after 96 hrs by […] electron microscopic analysis relative to control; format: functional, organism-based; procedure, shortened: as §2
Leishmania infantum [15] = experiment: Antileishmanial activity against promastigote form of Leishmania infantum MCAN/ES/2001/UCM-10 assessed as ethanol metabolite production at IC25 concentration after 96 hrs by H1-NMR analysis; format: functional; procedure, shortened: as §3
Leishmania infantum [16] = experiment: Antileishmanial activity against promastigote form of Leishmania infantum MCAN/ES/2001/UCM-10 infected in J774.2 cells assessed as inhibition of number of amastigotes per host cell at IC25 concentration incubated for 12 hrs followed by compound washout measured after 48 hrs by microscopic analysis; format: functional
Procedure, shortened: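 J774.2 cells seeded at 1 × 10^4 cells/well on coverslips and cultured 2 days. Infected with promastigotes at 10:1 with drug at IC25 added immediately, for 12 h at 37 °C in 5% CO2. Parasites and drug washed out, then grown 10 days with washing and fresh medium every 48 h. On methanol-fixed, Giemsa-stained slides, % infected cells and amastigotes per infected cell scored from more than 200 host cells. Three determinations.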

Leishmania infantum [17] = experiment: Antileishmanial activity against promastigote form of Leishmania infantum MCAN/ES/2001/UCM-10 assessed as change in succinate metabolite production at IC25 concentration after 96 hrs by H1-NMR analysis; format: functional; procedure, shortened: as §3

| SMILES | Ratio [1] | Ratio [2] | Activity (Leishmania braziliensis [3]) | Activity (Leishmania braziliensis [4]) | selectivity ratio [5] | IC50 (J774.2) [µM] | IC50 [6] [µM] | Activity (Leishmania braziliensis [7]) [%] | IC50 (Leishmania braziliensis [8]) [µM] | IC50 (Leishmania braziliensis [9]) [µM] | IC50 (Leishmania infantum [10]) [µM] | Activity (Leishmania braziliensis [11]) [%] | IC50 (Leishmania braziliensis [12]) [µM] | IC50 (Leishmania infantum [13]) [µM] | Activity (Leishmania infantum [14]) | Activity (Leishmania infantum [15]) [%] | inhibition (INH) (Leishmania infantum [16]) [%] | Activity (Leishmania infantum [17]) [%] |
| --- | --- | --- | --- | --- | --- | --- | --- | --- | --- | --- | --- | --- | --- | --- | --- | --- | --- | --- |
| Br.NCCN1CCNCc2cccc(n2)CNCC1 | 18 | 30 | Active | Active | 23.2 | 232 | 6.5 | 5 | 11.8 | 16 | 18.9 | 18 | 10 | 25.6 | – | – | – | – |
| Cl.c1cncc(CNCCN2CCNCc3cccc(n3)CNCC2)c1 | 149 | 34 | Active | Active | 45.4 | 468 | 5.7 | 10 | 23 | 23.9 | 18.8 | -13 | 10.3 | 6.3 | Active | 28 | 77 | -36 |
| Cl.c1ccc(CNCCN2CCNCc3cccc(n3)CNCC2)nc1 | 26 | 37 | Active | Active | 24.4 | 254 | 16.1 | 8 | 11.3 | 16 | 15.5 | -46 | 10.4 | 19.6 | Active | 10 | 67 | -59 |
| Cl.c1cc2nc(c1)CNCCN(CCNCc1cccc3ccccc13)CCNC2 | 42 | 49 | Active | Active | 22 | 365 | 17.6 | 0 | 12.3 | 24.9 | 21.7 | 8 | 16.6 | 17.4 | Active | 110 | 71 | -3 |
